In ChEMBL document CHEMBL1124035, “1-Amino-substituted 4-methyl-5H-pyrido[4,3-b]indoles (gamma-carbolines) as tricyclic analogues of ellipticines: a new class of antineoplastic agents” (1988):

Assays:
[1] = test system: Mus musculus; experiment: Antitumor activity against P388 leukemia in mice at a dose of 10 mg/kg administered intraperitoneally for 5 days; format: functional; conditions: route intraperitoneal
Outline: (§1)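 CDF1 hybrid male or female mice, 10 per group, were inoculated ip with 10^6 viable P388 cells on day 0. Drugs in distilled water were given ip (0.1 mL/10 g body weight) daily D1-5. Vehicle, 5-fluorouracil and BD 84 were given the same way. T/C = median survival day of treated / controls × 100; T/C > 128% was significant; cures counted at D60.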

[2] = test system: L1210; experiment: Ability to reduce the cell count to 50% in L1210 culture cells; format: functional; conditions: Mus musculus, read-out: ID50 (the source's name)
Outline: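 L1210 cells in exponential growth in RPMI 1640 with 2 mM glutamine, penicillin/streptomycin and 10% FCS, 37 °C, 5% CO2. Drugs dissolved in distilled water were added to cells at 0.8 × 10^5 cells/mL for 48 h, then cells were counted. ID50 is the concentration halving cell proliferation versus controls, from regression of dose-response data; mean of two independent experiments.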

[3] = test system: Calf thymus DNA; experiment: Apparent DNA affinity constant; format: nucleic-acid assay; conditions: Bos taurus
Outline: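 Apparent DNA affinity constant was measured by competition with ethidium bromide. Buffer was 20 mM Na2HPO4/NaH2PO4, 0.1 M NaCl, 1 mM EDTA, pH 7.4, with calf thymus DNA at 10 μg/mL. Values are given in 10^6 M⁻¹.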

[4] = test system: Mus musculus; experiment: Antitumor activity against P388 leukemia in mice at a dose of 50 mg/kg administered intraperitoneally for 5 days; […]; format: functional; conditions: route intraperitoneal
Outline: (§2)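 CDF1 hybrid male or female mice, 10 per group, were inoculated ip on day 0 with 10^6 viable P388 leukemia cells. Drug in distilled water was given ip (0.1 mL/10 g body weight) daily on days 1-5, with vehicle, 5-fluorouracil and BD 84 controls given the same way. T/C = median survival of treated/controls × 100; T/C > 128% counted as significant.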

[5] = test system: Mus musculus; experiment: Antitumor activity against P388 leukemia in mice at a dose of 20 mg/kg administered intraperitoneally for 5 days; format: functional; conditions: route intraperitoneal; outline: as §1
[6] = test system: Mus musculus; experiment: Antitumor activity against P388 leukemia in mice at a dose of 40 mg/kg administered intraperitoneally for 5 days; format: functional; outline: as §2
[7] = test system: Mus musculus; experiment: Antitumor activity against P388 leukemia in mice at a dose of 5 mg/kg administered intraperitoneally for 5 days; format: functional; conditions: route intraperitoneal; outline: as §2
[8] = test system: Mus musculus; experiment: Antitumor activity against P388 leukemia in mice at a dose of 40 mg/kg administered intraperitoneally; format: functional, organism-based; set-up: dose 40 mg/kg
[9] = test system: Mus musculus; experiment: Median survival day in B16 melanoma infected mice when a dose of 10 mg/kg administered intraperitoneally; format: functional; conditions: route intraperitoneal
Outline: (§3)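 B16 melanoma in hybrid BD F1 mice. At D0 each mouse was inoculated ip with 0.5 mL of homogenate made from 1 g of tumour in 10 mL of physiological serum. Compounds were given ip daily at the stated doses for 9 days (D1-9), with cis-platinum 0.5 mg/kg under the same schedule as positive control.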

[10] = test system: Mus musculus; experiment: Survivors at day 60 when a dose of 1.25 mg/kg to B16 melanoma infected mice; 0/10; format: functional
[11] = test system: Mus musculus; experiment: Antitumor activity against P388 leukemia in intraperitoneally for 5 days; format: functional; outline: as §1
[12] = test system: Mus musculus; experiment: Weight change in g when a dose of 2.5 mg/kg administered intraperitoneally to B16 melanoma infected mice; format: functional; conditions: route intraperitoneal
Outline: (§4)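 Hybrid BDF1 mice were inoculated ip at D0 with 0.5 mL of B16 melanoma homogenate (1 g tumor in 10 mL physiological serum). Drug was given ip daily on days 1-9, with cis-platinum 0.5 mg/kg as positive control on the same schedule.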

[13] = test system: Mus musculus; experiment: Weight change in g when a dose of 1.25 mg/kg administered intraperitoneally to mice; format: functional; conditions: route intraperitoneal; outline: as §4
[14] = test system: Mus musculus; experiment: Survivors at day 30 when a dose of 40 mg/kg to P388 leukemia mice model; 0/10; format: functional
[15] = test system: Mus musculus; experiment: Antitumor activity against B16 melanoma infected mice at a dose of 10 mg/kg administered intraperitoneally; format: functional; conditions: route intraperitoneal
Outline: (§5)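 Hybrid BD F1 mice were inoculated ip at D0 with 0.5 mL of B16 melanoma homogenate (1 g tumor in 10 mL physiological serum). Drugs were given ip daily D1-9. Cisplatin 0.5 mg/kg was the positive control under the same schedule.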

[16] = test system: Mus musculus; experiment: Median survival day in B16 melanoma infected mice when a dose of 5 mg/kg administered intraperitoneally; format: functional; conditions: route intraperitoneal; outline: as §3
[17] = test system: Mus musculus; experiment: Weight change in g when a dose of 5 mg/kg administered intraperitoneally to P388 leukemia mice model; format: functional; conditions: route intraperitoneal
Outline: (§6)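 P388 model with a single ip dose. Mice (10 per group) were inoculated ip at D0 with 10^6 P388 cells and given one ip drug dose at D1. Body-weight change (g), median survival day, T/C and survivors at D30 were recorded.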

[18] = test system: Mus musculus; experiment: Survivors at day 30 when a dose of 5 mg/kg to P388 leukemia mice model; 0/10; format: functional
[19] = test system: Mus musculus; experiment: Antitumor activity against P388 leukemia in mice at a dose of 1.25 mg/kg administered intraperitoneally for 5 days; format: functional; conditions: route intraperitoneal; outline: as §1
[20] = test system: Mus musculus; experiment: Antitumor activity against P388 cells at a dose of 10 mg/kg administered intraperitoneally to P388 leukemia model; format: functional; conditions: route intraperitoneal
Outline: (§7)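 Mice were inoculated ip with 10^6 P388 leukemia cells at D0, then given a single ip drug dose on D1. Weight change was recorded. T/C % = median survival day of treated / controls × 100; survivors counted at D30; 10 mice per dose group, 20 controls.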

[21] = test system: Mus musculus; experiment: Median survival day of P388 leukemia model when a dose of 10 mg/kg administered intraperitoneally; format: functional; conditions: route intraperitoneal
Outline: (§8)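 P388 leukaemia in CDF1 hybrid mice, 10 per group. At D0, 10^6 viable cells were inoculated ip, followed by a single ip dose of drug in distilled water on D1. Weight change, median survival day, T/C (treated/control median survival × 100) and survivors at D30 were recorded. Controls were 20 mice.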

[22] = test system: Mus musculus; experiment: Median survival day in B16 melanoma infected mice when a dose of 1.25 mg/kg administered intraperitoneally; format: functional; conditions: route intraperitoneal; outline: as §3
[23] = test system: Mus musculus; experiment: Antitumor activity against P388 cells at a dose of 20 mg/kg administered intraperitoneally to P388 leukemia model; format: functional; conditions: route intraperitoneal; outline: as §7
[24] = test system: Mus musculus; experiment: Antitumor activity against B16 melanoma infected mice at a dose of 1.25 mg/kg administered intraperitoneally; format: functional; conditions: route intraperitoneal; outline: as §5
[25] = test system: Mus musculus; experiment: Survivors at day 60 when a dose of 10 mg/kg to B16 melanoma infected mice; 0/10; format: functional
[26] = test system: Mus musculus; experiment: Survivors at day 60 when a dose of 2.5 mg/kg to B16 melanoma infected mice; 0/10; format: functional
[27] = test system: Mus musculus; experiment: Antitumor activity against P388 leukemia in mice at a dose of 20 mg/kg administered intraperitoneally; format: functional, organism-based; set-up: dose 20 mg/kg; outline: as §1
[28] = test system: Mus musculus; experiment: Median survival day of P388 leukemia model when a dose of 40 mg/kg administered intraperitoneally to mice; format: functional; conditions: route intraperitoneal; outline: as §8
[29] = test system: Mus musculus; experiment: Antitumor activity against P388 leukemia in mice at a dose of 2.5 mg/kg administered intraperitoneally for 5 days; format: functional; conditions: route intraperitoneal; outline: as §1
[30] = test system: Mus musculus; experiment: Antitumor activity against P388 leukemia in mice at a dose of 0.625 mg/kg administered intraperitoneally for 5 days; format: functional; conditions: route intraperitoneal; outline: as §1
[31] = test system: Mus musculus; experiment: Weight change in g when a dose of 10 mg/kg administered intraperitoneally to B16 melanoma infected mice; format: functional; conditions: route intraperitoneal; outline: as §4
[32] = test system: Mus musculus; experiment: Weight change in g when a dose of 5 mg/kg administered intraperitoneally to B16 melanoma infected mice; format: functional; conditions: route intraperitoneal; outline: as §4
[33] = test system: Mus musculus; experiment: Weight change in g when a dose of 40 mg/kg administered intraperitoneally to P388 leukemia mice model; format: functional; conditions: route intraperitoneal; outline: as §6
[34] = test system: Mus musculus; experiment: Survivors at day 30 when a dose of 20 mg/kg to P388 leukemia mice model; 0/10; format: functional; outline: as §8
[35] = test system: Mus musculus; experiment: Median survival day in B16 melanoma infected mice when a dose of 2.5 mg/kg administered intraperitoneally; format: functional; conditions: route intraperitoneal; outline: as §3
[36] = test system: Mus musculus; experiment: Antitumor activity against P388 cells at a dose of 5 mg/kg administered intraperitoneally to P388 leukemia model; format: functional; conditions: route intraperitoneal; outline: as §7
[37] = test system: Mus musculus; experiment: Antitumor activity against P388 cells at a dose of 40 mg/kg administered intraperitoneally to P388 leukemia model; format: functional; conditions: route intraperitoneal; outline: as §7
[38] = test system: Mus musculus; experiment: Weight change in g when a dose of 10 mg/kg administered intraperitoneally to P388 leukemia mice model; format: functional; conditions: route intraperitoneal; outline: as §6
[39] = test system: Mus musculus; experiment: Survivors at day 30 when a dose of 10 mg/kg to P388 leukemia mice model; 0/10; format: functional; outline: as §8
[40] = test system: Mus musculus; experiment: Median survival day of P388 leukemia model when a dose of 20 mg/kg administered intraperitoneally; format: functional; conditions: route intraperitoneal; outline: as §8
[41] = test system: Mus musculus; experiment: Survivors at day 60 when a dose of 5 mg/kg to B16 melanoma infected mice; 0/10; format: functional
[42] = test system: Mus musculus; experiment: Median survival day of P388 leukemia model when a dose of 5 mg/kg administered intraperitoneally; format: functional; conditions: route intraperitoneal; outline: as §8
[43] = test system: Mus musculus; experiment: Antitumor activity against B16 melanoma infected mice at a dose of 2.5 mg/kg administered intraperitoneally; format: functional; conditions: route intraperitoneal; outline: as §5
[44] = test system: Mus musculus; experiment: Antitumor activity against B16 melanoma infected intraperitoneally; format: functional; outline: as §5
[45] = test system: Mus musculus; experiment: Weight change in g when a dose of 20 mg/kg administered intraperitoneally to P388 leukemia mice model; format: functional; conditions: route intraperitoneal; outline: as §6

CCN(CC)CCCNc1[nH]cc(C)c2nc3ccccc3c1-2.O=C(O)/C=C\C(=O)O.O=C(O)/C=C\C(=O)O
T/C [1]: 130% | IC50 [2]: 220 nM | K aff [3]: 150000 M⁻¹ | T/C [4]: 175%

COc1ccc2c(c1)c1c(NCCCN(C)C)ncc(C)c1n2C
T/C [1]: 160% | T/C [5]: 150% | T/C [6]: Toxic | T/C [7]: 134% | IC50 [2]: 130 nM | K aff [3]: 360000 M⁻¹

CCNCCCNc1[nH]cc(C)c2nc3ccc(OC)cc3c1-2
T/C [1]: 119% | T/C [5]: 107% | T/C [7]: 119% | IC50 [2]: 1200 nM | K aff [3]: 220000 M⁻¹ | T/C [8]: Toxic

Cc1c[nH]c(NCCCN(C)C)c2c3cc(O)ccc3nc1-2
Median survival day [9]: 11.7 | Survivors [10]: 0 | T/C [11]: 186% | Weight change [12]: 1.8 g | Weight change [13]: 2.8 g | Survivors [14]: 0 | T/C [15]: 42% | Median survival day [16]: 44 | T/C [1]: 148% | Weight change [17]: -0.1 g | Survivors [18]: 0 | T/C [19]: 150% | T/C [20]: 139% | Median survival day [21]: 15.25 | Median survival day [22]: 32 | T/C [23]: 142% | T/C [24]: 116% | Survivors [25]: 0 | Survivors [26]: 0 | T/C [27]: Toxic | Median survival day [28]: 15.3 | T/C [29]: 145% | T/C [30]: 139% | Weight change [31]: 0.5 g | Weight change [32]: 2.4 g | Weight change [33]: -1.4 g | Survivors [34]: 0 | Median survival day [35]: 38.75 | T/C [36]: 139% | T/C [37]: 139% | Weight change [38]: 0.3 g | Survivors [39]: 0 | Median survival day [40]: 15.5 | Survivors [41]: 0 | IC50 [2]: 90 nM | Median survival day [42]: 15.3 | T/C [43]: 141% | K aff [3]: 210000 M⁻¹ | T/C [44]: 160% | Weight change [45]: -0.8 g
